We go through one compound from ChEMBL document CHEMBL4813972, “A grafted peptidomimetic for EGFR heterodimerization inhibition: Implications in NSCLC models” (Eur J Med Chem, 2021).

In one series the test system is MCF7. Nature of the series: Antiproliferative activity against human MCF7 cells with silenced HER2 assessed as cell growth inhibition incubated for 72 hrs by cell titer glo assay. The series is classed as functional, cell-based. The conditions noted are these: MCF7, 72 h. The method, boiled down: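 Cells seeded at 1×10^4 per well, left overnight at 37 °C/5% CO2, then exposed to a concentration series of peptide (up to 200, down to 0.01 μM) for 72 h. 1% SDS and 1% DMSO served as controls. Cells were PBS-washed, CellTiter-Glo added and luminescence read. IC50 taken from three independent experiments per cell line.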

Series [1] addresses Receptor tyrosine-protein kinase erbB-2 (Homo sapiens) (UniProt P04626). The experiment in a line: Binding affinity to HER2 domain IV (unknown origin) by SPR analysis. (In SPR one partner is held on a chip, and binding of the other changes the refractive index at the surface.)
Series [2] shares this target. The experiment in a line: Binding affinity to HER2 (unknown origin) assessed as reduction in heterodimerization of HER2/EGFR by competitive based SPR analysis. The method, boiled down: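 Competitive SPR: EGFR with EGF immobilized on a CM5 chip. HER2 protein fixed at 200 nM was preincubated 15 min in HEPES buffer with varying peptide, then injected. Read-out was the drop in response units. Surface regenerated with glycine pH 2.2 between injections.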

Series [3] deals with T1, ErbB-2/ErbB-3 heterodimer (Homo sapiens) (UniProt P04626+P21860). The experiment in a line: Inhibition of HER2/HER3 dimerization in human A549 cells incubated for 48 hrs by proximity ligation assay. The series is classed as cell-based. Conditions: dose 0.5-1 µM. The method, boiled down: (§1)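 A549 or Calu-3 cells (~1×10^4/well) on chamber slides, treated 48 h with 0.5 or 1 μM peptide. Controls: no compound, and one primary antibody omitted. Cells fixed in cold methanol, primary antibodies (EGFR, HER2, HER3) applied overnight at 4 °C, then PLA probes. Red fluorescence imaged at 40x and quantified over 3–6 fields.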

Series [4] concerns the target Epidermal growth factor receptor and ErbB2 (HER1 and HER2) (Homo sapiens) (UniProt P04626+P00533). The experiment in a line: Inhibition of HER2/EGFR dimerization in human Calu-3 cells incubated for 48 hrs by proximity ligation assay. The series is classed as cell-based. The conditions noted are these: dose 0.5-1 µM. The method, boiled down: as §1
The target of series [5] is Receptor tyrosine-protein kinase erbB-2 (Homo sapiens) (UniProt P04626). The experiment in a line: Inhibition of HER2 ECD in human A549 cells assessed as reduction in HER2 intracellular kinase domain phosphorylation at 1 uM incubated for 40 hrs by Western blot analysis. The format is cell-based. A general note: A western blot detects proteins with antibodies after separation by electrophoresis.

A short description of series [6]: Thermal stability of compound at 15 uM incubated at 25 to 75 degC by Circular dichroism spectrometry. The format is physicochemical. The method, boiled down: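 Peptide at 15 μM in acetonitrile. Ellipticity recorded from 25 to 75 °C in 5 °C steps.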
In general terms: Circular dichroism is the unequal absorption of left and right circularly polarised light.

A short description of series [7]: Thermal stability of compound at 15 uM incubated at 25 to 75 degC in presence of DTT by circular dichroism spectrometry. The series is classed as physicochemical.
The test system of a further series is Calu-3. The experiment in a line: Antitumor activity in human Calu-3 cells xenografted in Foxn1nu/Foxn1+ mouse assessed as reduction in tumor growth at 8 mg/kg, IT(Intratumoral) administered thrice a week for 21 days and measured on day 21 relative to control. The series is classed as functional, organism-based. Conditions: time 21.0 day.
Series [8] can be described thus: Toxicity in Foxn1nu/Foxn1+ mouse xenografted with human Calu-3 cells assessed as clinical observation at 8 mg/kg, IT(Intratumoral) administered thrice a week for 28 days and measured on day 28. The format is organism-based. The conditions noted are these: in vivo, other, 672 h, time 28 day.
The subject of series [9] is Mus musculus. Nature of the series: In vivo inhibition of HER2/EGFR dimerization in human Calu-3 cells xenografted in Foxn1nu/Foxn1+ mouse at 8 mg/kg, IT(Intratumoral) administered thrice a week for 28 days and measured on day 28 by proximity ligation assay. The format is functional, organism-based. Conditions: time 28.0 day. The method, boiled down: (§2)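 Tumors taken from the Calu-3 intratumoral study (8 mg/kg three times weekly, 28 days). Two tumors frozen at −80 °C, homogenized and immunoblotted for p-HER2. Others fixed, paraffin-embedded and sectioned at 5 μm. Sections underwent citrate pH 6.0 antigen retrieval, H2O2 block and BSA/NGS/Triton block, EGFR/HER2 primaries overnight at 4 °C, then PLA probes; imaged at 10X/40X.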

Series [10] relates to Mus musculus. Nature of the series: In vivo inhibition of HER2 in human Calu-3 cells xenografted in Foxn1nu/Foxn1+ mouse assessed as reduction in HER2 phosphorylation at 8 mg/kg, IT(Intratumoral) administered thrice a week for 28 days and measured on day 28 by Western blot analysis. The format is functional, organism-based. The conditions noted are these: time 28.0 day. The method, boiled down: as §2

A further series relates to A549. Nature of the series: Antitumor activity in Red-Fluc transfected human A549 cells harbouring KRAS mutant/wild type EGFR xenografted in Foxn1nu/Foxn1+ mouse assessed as reduction in tumor growth by measuring relative luminescence intensity at 6 mg/kg, iv treated twice a week measured after 2 weeks relative to vehicle. The format is functional, organism-based.
The test system of series [11] is Mus musculus. The experiment in a line: In vivo inhibition of HER2/EGFR dimerization in human A549 cells harbouring KRAS mutant/wild type EGFR xenografted in Foxn1nu/Foxn1+ mouse by measuring reduction in red fluorescence at 6 mg/kg, iv administered twice a week for 5 weeks by proximity ligation assay. The format is functional, organism-based. The method, boiled down: (§3)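 Lung tumor sections from the A549-Red-FLuc i.v. metastasis mice (6 mg/kg i.v. twice weekly; sacrificed day 35). FFPE sections had citrate pH 6.0 antigen retrieval at 100 °C, peroxidase and serum blocking, primaries overnight at 4 °C, and PLA probes for EGFR:HER2 and HER2:HER3. Red fluorescence imaged at 40×.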

For series [12], the system named is Mus musculus. Nature of the series: In vivo inhibition of HER2/HER3 dimerization in human A549 cells harbouring KRAS mutant/wild type EGFR xenografted in Foxn1nu/Foxn1+ mouse by measuring reduction in red fluorescence at 6 mg/kg, iv administered twice a week for 5 weeks by proximity ligation assay. The series is classed as functional, organism-based. The method, boiled down:
as §3

The nature of series [13]: Toxicity in BALB/c mouse assessed as Ki-67 expression in CD4+ at 6 mg/kg, iv administered on day 0 and 10 and spleenocytes collected on day 13 and incubated for 48 hrs by flow cytometry analysis. The format is organism-based. Conditions: in vivo, 360 h, time 15 day. The method, boiled down: (§4)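 Female BALB/c mice given 6 mg/kg peptide in PBS i.v. (or PBS) on days 0 and 10, 12 mice in total. Splenocytes harvested day 13, RBC-lysed, and ≥2×10^6 cultured 48 h in RPMI/10% FBS with control media or peptide. Cells then stained for viability, CD3/CD4/CD8a and intracellular Ki67, and analyzed by flow cytometry.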

Series [14] in a line: Toxicity in BALB/c mouse assessed as Ki-67 expression in CD8+ at 6 mg/kg, iv administered on day 0 and 10 and spleenocytes collected on day 13 and incubated for 48 hrs by flow cytometry analysis. Conditions: in vivo, 360 h, time 15 day. The format is organism-based. The method, boiled down:
as §4

A short description of series [15]: Toxicity in BALB/c mouse assessed as Ki-67 expression in CD4+CD8+ at 6 mg/kg, iv administered on day 0 and 10 and spleenocytes collected on day 13 and incubated for 48 hrs by flow cytometry analysis. The format is organism-based. The conditions noted are these: in vivo, 360 h, time 15 day. The method, boiled down:
as §4

The target in series [16] is T1, ErbB-2/ErbB-3 heterodimer (Homo sapiens). Nature of the series: Inhibition of HER2/HER3 dimerization in human Calu-3 cells incubated for 48 hrs by proximity ligation assay. The format is cell-based. The method, boiled down: as §1
Series [17] is described as follows: Toxicity in Foxn1nu/Foxn1+ mouse xenografted with human A549 cells harbouring KRAS mutant/wild type EGFR assessed as hyper-chromatic nuclei in lung at 6 mg/kg, iv administered twice a week for 5 weeks. The conditions noted are these: in vivo, 840 h.
A short description of series [18]: Toxicity in Foxn1nu/Foxn1+ mouse xenografted with human A549 cells harbouring KRAS mutant/wild type EGFR assessed as eosinophilic cytoplasm in lung at 6 mg/kg, iv administered twice a week for 5 weeks. The conditions noted are these: in vivo, 840 h.

Calls of active or inactive are those of the source. The calls are words filed in the database; no cut-off is given here.

Sequence of Receptor tyrosine-protein kinase erbB-2 (Homo sapiens) (P04626 whole entry, the tested form may be a part): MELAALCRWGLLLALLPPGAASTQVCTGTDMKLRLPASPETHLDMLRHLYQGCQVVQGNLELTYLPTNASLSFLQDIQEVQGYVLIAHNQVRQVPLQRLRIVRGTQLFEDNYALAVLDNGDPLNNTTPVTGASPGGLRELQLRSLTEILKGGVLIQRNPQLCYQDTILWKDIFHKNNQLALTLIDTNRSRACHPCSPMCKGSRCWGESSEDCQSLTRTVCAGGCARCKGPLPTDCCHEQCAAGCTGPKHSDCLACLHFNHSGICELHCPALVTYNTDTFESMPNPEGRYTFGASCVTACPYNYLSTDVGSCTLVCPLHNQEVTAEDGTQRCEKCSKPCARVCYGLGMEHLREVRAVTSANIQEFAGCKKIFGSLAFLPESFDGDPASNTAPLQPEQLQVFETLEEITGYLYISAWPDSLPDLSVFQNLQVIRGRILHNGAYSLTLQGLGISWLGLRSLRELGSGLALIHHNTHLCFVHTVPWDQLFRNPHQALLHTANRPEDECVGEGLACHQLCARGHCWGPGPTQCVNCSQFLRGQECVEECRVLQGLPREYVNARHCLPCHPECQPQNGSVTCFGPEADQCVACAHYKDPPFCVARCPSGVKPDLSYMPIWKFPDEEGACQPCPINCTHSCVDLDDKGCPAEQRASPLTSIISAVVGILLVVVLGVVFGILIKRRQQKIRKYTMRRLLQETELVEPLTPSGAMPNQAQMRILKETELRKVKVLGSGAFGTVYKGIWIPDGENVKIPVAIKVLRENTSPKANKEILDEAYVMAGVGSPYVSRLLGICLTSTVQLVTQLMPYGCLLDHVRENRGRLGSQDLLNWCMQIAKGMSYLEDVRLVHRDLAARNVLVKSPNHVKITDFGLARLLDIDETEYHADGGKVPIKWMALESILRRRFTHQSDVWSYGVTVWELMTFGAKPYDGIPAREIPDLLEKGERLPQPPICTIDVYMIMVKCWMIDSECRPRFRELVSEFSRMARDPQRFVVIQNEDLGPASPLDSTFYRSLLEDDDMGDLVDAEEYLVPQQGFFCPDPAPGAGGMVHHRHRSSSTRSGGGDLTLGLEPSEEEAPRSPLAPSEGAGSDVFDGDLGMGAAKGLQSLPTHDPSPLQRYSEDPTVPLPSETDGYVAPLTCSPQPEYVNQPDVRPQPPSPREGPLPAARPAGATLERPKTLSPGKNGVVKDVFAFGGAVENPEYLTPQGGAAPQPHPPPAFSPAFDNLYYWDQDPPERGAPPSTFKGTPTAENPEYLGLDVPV

With `CC[C@H](C)[C@H]1C(=O)NC(=O)[C@H](CCCNC(=N)N)NC(=O)C[C@@H](c2cccc3ccccc23)NC(=O)N[C@H]2CSSC[C@H](NC(=O)C[C@@H](c3cccc4ccccc34)NC(=O)[C@H](CCCNC(=N)N)NC(=O)[C@@H]3CCCN3C(=O)[C@@H]3CCCN13)C(=O)N[C@@H](Cc1ccccc1)C(=O)N1CCC[C@H]1C(=O)N[C@@H](CC(=O)O)C(=O)NC(=O)[C@H](CC(=O)O)NC(=O)[C@H](Cc1ccccc1)NC2=O`, the IC50 with MCF7 was more than 20 µM. Further, the Activity entry in series [1] is “Dose-Dependent Effect”; in [8], “Non-Toxic”; in series [13] it was “Non-Toxic”; in series [14], “Non-Toxic”; in series [15] it was “Non-Toxic”; in [17] it was “Non-Toxic”. Besides, the Activity result in series [18] is “Non-Toxic”. The result (in [2]; with Calu-3; with A549) was Active. The inhibition entry in [3], in series [4] and in [16] was “Dose-Dependent Effect” each time. Also, the inhibition entry (in series [5]; in the series with Mus musculus [9]; in the series on Mus musculus [10]; in the series with Mus musculus [11]; with Mus musculus [12]) was “Active” in each case. The Stabilty result in series [6] and in series [7] was “Stable” each time.

As usually defined, the IC50 is the midpoint of a concentration-inhibition curve.
